Laboratory results as given in paper PMC5609517 (Chemical Science, 2017).

Tests used:
[1] = format: physicochemical; conditions: solutions in aqueous media at pH < 7, prolonged periods (>1 week)
MDCK cells = assay: Imaging of carbon monoxide in living cells with fluorescent probe COP-1; format: cell-based, Canine; conditions: 10 μM, at 8 and 37 °C, against respective iCORM (50 μM)
Summary of the method: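 MDCK cells exposed at 37 °C and at 8 °C to test compound (10 μM) or to its CO-depleted product (iCORM, 50 μM) as comparator. Intracellular CO was detected with the CO-selective fluorescent probe COP-1, read as intracellular fluorescence.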

Question: Which results are given for `CC12C(=O)C(C)(C(c3ccccc3)=C1c1ccccc1)C1(Br)C(=O)N(CCNCCN)C(=O)C21.O=C(O)C(F)(F)F.O=C(O)C(F)(F)F` (centres unmarked) [oCOm-23]?
Answer: formation of the corresponding iCORM [1]: no sign of the formation; CO delivery to cells / increased intracellular CO levels (COP-1) (MDCK cells): confirmed
